Ecoli rRNA inh: selective bacterial rRNA inhibition in E. coli; E. coli WT GFP vs humanized-ribosome RFP mutants, fluorescence, 24 h; hits give low values; DMSO median 0, no signal -100; GFP signal change (wild-type ribosome), % (concentration not given with the values); 350,000 tested, 1.6% active; AID 720706;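 active = significant combined selectivity score with lowered wild-type GFP, culture density cut under 30%, mutant RFP and density less affected; inactive = any of these conditions unmet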
RAD54 inh: blocks human RAD54 Holliday junction branch migration. Q92698. FAM/BHQ fluorescence. inhibition, % at 10.4 µM. 360,000 tested, 0.14% active. AID 602329;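 active = mean normalized replicate activity at least 40 and at least half of replicates scoring 40 or more; inconclusive = only one of the two criteria met; inactive = mean below 40 and under half of replicates reaching 40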;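 also: 0% = median of neutral control wells and 100% = median of positive control wells; inhibitors cause a drop in the FAM fluorescence signal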
GSIS activator: primary screen for activators of insulin secretion dependent on glucose, INS-1E cells, GLuc reporter luminescence; activation, % at 16.6 µM; INS-1E GLuc reporter insulin secretion, 2-3 h; AID 743287; 370,000 tested, 0.61% active;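 active = lowest replicate activation of at least 40%, so every replicate reaches that level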;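 also: 0% = median of neutral control wells and 100% = median of IBMX positive control wells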
E-sel inducer: E-selectin induction on HUVECs. AID 686992. activation, % at 7.58 µM. HUVEC E-selectin immunofluorescence imaging; normalized: neutral wells 0, TNF-alpha wells 100. 260,000 tested, 0.37% active. P16581;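 active = mean E-selectin-positive cell signal at least 10% of the positive control, reached in at least 60% of replicates, without over 20% cell loss; inconclusive = no rule given, readout overlaps actives, possibly toxicity-flagged; inactive = the rest, including those meeting only one limit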
Target sequence (P16581 whole entry, looked up): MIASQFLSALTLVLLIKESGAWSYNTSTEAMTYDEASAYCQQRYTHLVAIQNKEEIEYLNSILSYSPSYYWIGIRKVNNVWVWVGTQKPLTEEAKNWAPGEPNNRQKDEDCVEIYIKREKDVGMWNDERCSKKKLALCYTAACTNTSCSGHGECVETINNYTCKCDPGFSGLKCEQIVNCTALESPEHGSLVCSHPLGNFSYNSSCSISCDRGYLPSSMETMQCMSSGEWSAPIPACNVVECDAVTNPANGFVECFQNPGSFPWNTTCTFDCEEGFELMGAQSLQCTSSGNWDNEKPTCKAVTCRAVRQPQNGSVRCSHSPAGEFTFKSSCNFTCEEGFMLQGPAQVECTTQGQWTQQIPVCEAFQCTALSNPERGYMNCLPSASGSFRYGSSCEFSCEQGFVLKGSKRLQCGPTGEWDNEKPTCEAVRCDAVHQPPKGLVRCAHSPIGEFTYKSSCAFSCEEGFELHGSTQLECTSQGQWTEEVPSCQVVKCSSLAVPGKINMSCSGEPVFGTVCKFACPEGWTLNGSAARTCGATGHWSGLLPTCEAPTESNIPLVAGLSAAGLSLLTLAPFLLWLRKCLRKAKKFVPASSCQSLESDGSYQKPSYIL
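assay system = HUVEC, human umbilical vein endothelial cells | input = 3,000 HUVEC seeded per well | medium = EGM-2 growth medium on 0.1% gelatin-coated wells | dosing = one compound dose added by pin transfer | signal = immunofluorescence imaging | read-out basis = % PE-positive cells | control set = TNF-alpha, DMSO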
RAD52 anneal inh: inhibitors of human RAD52 DNA annealing; P43351; 360,000 tested, 0.46% active; AID 651710; recombinant RAD52 DNA annealing, FRET fluorescence; inhibition, % at 18.7 µM;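 active = every replicate showing at least 50% inhibition; inconclusive = mean inhibition at least 50% but not in every replicate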
MLL AF4-AF9 inh: blocks AF4 peptide binding to human AF9; inhibition, % at 10 µM; 350,000 tested, 0.47% active; AID 651704; AlphaScreen, biotin-AF4 peptide binding to FLAG-AF9;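 active = every replicate reaching a set inhibition limit, whatever the replicate mean, cut at about 25% in these data; inconclusive = mean inhibition reaches that limit but some replicates miss it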;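 also: 0% = plate neutral control median and 100% = total signal loss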
* marks the source's active call; other numbers are inactive results; ? = inconclusive; . = no result given; ! = not active in a repeat. Rows were chosen to be rich in hits. Some 2.6% of all compounds tested hit in one or more screens of this group.

SMILES	Ecoli rRNA inh	RAD54 inh	GSIS activator	E-sel inducer	RAD52 anneal inh	MLL AF4-AF9 inh
COC(=O)[C@H]1[C@H](CO)[C@H]2Cn3c(ccc(C4=CCCCC4)c3=O)[C@@H]1N2CC1CC1	1.5	3.6	-9.2	-0.1	-5.8	0.9
COc1nc(NC(C)C)nc(NC(C)C)n1	.	8.8	68.8*	.	.	.
O=C1NCN(c2ccccc2)C12CCN(C(c1ccccc1)c1nnnn1Cc1ccccc1)CC2 (stereo not drawn)	-20.7*	-5.0	-6.2	-0.5	-13.3	5.3
C[C@H](CO)N1C[C@H](C)[C@@H](CN(C)C(=O)Oc2ccccc2)OCc2ccccc2-c2c(n(C)c3ccccc23)C1=O	-4.9	.	-32.7	.	.	.
COc1cc2c(cc1OC)CN(c1ccc([N+](=O)[O-])c(C(F)(F)F)c1)CC2	-18.8*	.	-25.8	-0.1	-3.3	2.8
COC(=O)CC(NC(=S)N1CC2C[C@@H](C1)Cn1c2cccc1=O)C(=O)OC (stereo partly drawn)	8.5	.	.	0.1	-6.2	-0.2
CNc1cc(Cl)c2nonc2c1[N+](=O)[O-]	-58.4	.	51.0*	.	-6.1	-3.8
Cc1cc([N+](=O)[O-])c(Cl)cc1NC(=O)C(C)C	.	.	17.1	.	.	.
CC1CN1c1cc2c(c3c1ccn3C)C1CCC2C1 (stereo not drawn)	.	-3.5	.	0.7	2.6	39.6*
COC(=O)C1=C(C(=O)OC)SC2(S1)C(C(=O)OC)=C(C(=O)OC)Sc1c2ssc1=O	-23.2*	.	.	0.7	-26.5	-31.1
O=C(Cc1ccccn1)N1CC2(C1)[C@H](c1ccccc1)[C@@H](CO)N2Cc1ccccn1	2.2	.	16.0	0.2	-156.4	2.5
COc1ccc(C(CC(=O)c2ccc3c(c2)OCO3)c2c(O)c3ccccc3oc2=O)cc1OC (stereo not drawn)	-29.8*	13.5	68.1	-0.2	-12.9	0.6
CN(C)c1ccccc1	16.1	-6.1	12.5	0.4	5.8	-2.5
COc1ccccc1CN1[C@H](CO)[C@H](c2ccccc2)C12CN(C(=O)Cc1ccccc1)C2	-13.4	.	-3.7	-0.1	3.1	1.2
CN(C)c1ccc(/C=C/[N+](=O)[O-])cc1	-17.6*	.	.	0.0	-24.9	-3.3
CSCCC(NC(=O)CCC(=O)OC1CC[C@H]2[C@@H]3CC[C@H]4CC(=O)CC[C@]4(C)[C@H]3CC[C@]12C)C(=O)O (stereo partly drawn)	-24.4*	-10.2	19.1	0.0	-1.5	1.8
COc1ccc(C(CNC(=O)Cc2ccc(Cl)c(Cl)c2)N2CCCCC2)cc1 (stereo not drawn)	-31.9	6.5	-27.7	0.0	-68.3	5.4
CCCNC(=O)N1[C@@H]2Cn3c(ccc(-c4ccccc4OC)c3=O)[C@H]1[C@@H](C(=O)OC)[C@@H]2CO	1.6	-1.6	16.0	0.1	11.6	-0.5
Cc1ccccc1-c1ccc([C@H]2[C@H]3CN(C(=O)Cc4ccccn4)CCCCN3[C@H]2CO)cc1	-3.0	3.2	4.5	0.5	-16.9	-6.2
CC[C@@H](CO)NC(=O)[C@@H]1C=C2c3cccc4c3c(cn4C)C[C@H]2N(C)C1	0.5	63.6*	6.2	-1.9	-280.4	12.3
C[C@]12CCC(=O)C=C1CC[C@@H]1C2[C@H](O)C[C@]2(C)C(=O)CCC12 (stereo partly drawn)	-25.7*	-17.1	-9.5	0.2	-16.2	-1.9
C[C@]12C=CC(=O)C=C1CC[C@@H]1[C@@H]2CC[C@]2(C)C(=O)CC[C@@H]12	-22.9*	7.5	1.2	.	-2.8	-2.9
CCOC(=O)c1cnc(SCc2ccc(Cl)c(Cl)c2)nc1N1CC1	-7.9*	-8.5	3.9	0.1	-26.6	-1.5
CCOC(=O)c1c(/N=C/c2c(O)n(-c3ccc(F)cc3)c(=S)[nH]c2=O)sc2c1CCCC2	.	.	74.9*	.	.	.
NCCc1c(Cc2ccccc2)[nH]c2ccccc12	-19.9*	-8.9	-1.8	4.4	-43.1	3.6
SMILES	Ecoli rRNA inh	RAD54 inh	GSIS activator	E-sel inducer	RAD52 anneal inh	MLL AF4-AF9 inh
O=C(Cc1ccncc1)N1CCCCN2[C@@H](CO)[C@@H](c3ccc(C#CC4(O)CCCC4)cc3)[C@@H]2C1	5.7	7.6	18.1	-0.1	-3.0	0.1
CC(C)(O)C(=O)Nc1ccc([N+](=O)[O-])c(C(F)(F)F)c1	3.4	9.1	6.9	.	1.0	.
COc1ccc(NP(=O)(Oc2cccc(C)c2)Oc2cccc(C)c2)cc1OC	-18.5*	.	2.9	2.9	1.6	-1.1
CC(C)C(=O)NC(Oc1ccccc1Cl)C(Cl)(Cl)Cl (stereo not drawn)	-13.9*	1.0	0.6	7.4	-5.7	-0.3
O=C(Cc1ccccn1)N1CC2(C1)[C@H](c1ccccc1)[C@H](CO)N2Cc1ccccn1	2.7	.	19.1	-0.1	-106.3	2.7
CC(C)OP(=O)(OC(C)C)C(NCc1ccccc1)c1ccccc1 (stereo not drawn)	-20.4*	-2.3	-11.3	1.1	-14.4	2.1
O=C(Cc1ccccn1)N1CCCCN2[C@H](CO)[C@H](c3ccc(C#Cc4ccccc4)cc3)[C@H]2C1	-6.8	-11.1	11.1	-0.4	3.1	-5.0
CCOC(=O)[C@@H]1[C@@H]2NC(=S)N(C)[C@@]1(C)Oc1ccccc12	.	9.0	.	.	1.4	-5.3
COc1ccc(-n2nnnc2C(CCSC)N2CCC3(CC2)C(=O)NCN3c2ccccc2)cc1 (stereo not drawn)	-21.1*	-0.4	-38.0	-0.9	-12.8	4.4
O=C(c1ccc(F)cc1Cl)N1CCC2(CC1)OCCO2	5.5	-12.1	-6.2	.	-4.8	-4.5
C=CCN1[C@@H]2CN(C(=O)NC(C)C)C[C@H]1C2c1ccccc1 (stereo partly drawn)	-0.8	.	10.9	.	.	.
O=P(Nc1cccnc1)(Oc1ccccc1Cl)Oc1ccccc1Cl	-33.1*	.	-29.9	-2.0	-8.7	-22.7
COc1ccc(C(CC(C)=O)c2c(O)c3ccccc3oc2=O)cc1OC (stereo not drawn)	-3.1	.	85.1	-0.3	-8.7	-0.7
COC(=O)[C@@H]1[C@@H](CO)[C@@H]2Cn3c(ccc(-c4ccccc4)c3=O)[C@H]1N2CC1CCOCC1	-0.1	-11.0	3.3	0.4	1.7	-0.1
COC(=O)[C@@H]1[C@@H](CO)[C@@H]2Cn3c(ccc(/C=C/c4ccccc4)c3=O)[C@H]1N2C(=O)C1CC1	-7.2	5.2	-8.7	-0.3	10.5	-8.5
COC(=O)CCCC(NC(=S)N1CC2C[C@@H](C1)Cn1c2cccc1=O)C(=O)OC (stereo partly drawn)	5.0	-5.7	40.3*	3.3	-2.6	0.9
CN1CC[C@@]2(C)c3cc(O)ccc3N(C)[C@@H]12	-4.3	3.3	.	1.1	69.4*!	?
c1ccc2c(c1)Sc1ccccc1N2CC1CN2CCC1CC2 (stereo not drawn)	-46.7	6.1	.	0.1	34.1	27.2*
O=C(Cc1cccnc1)N1CCCCN2[C@H](C1)[C@@H](c1ccc(C#CC3(O)CCCC3)cc1)[C@@H]2CO	3.1	-9.7	8.7	-0.5	-4.6	-4.2

Assay outcomes from PubChem BioAssay.
